ChEMBL document CHEMBL1667809, “Synthesis and in vitro antibacterial activity of 7-(3-alkoxyimino-5-amino/methylaminopiperidin-1-yl)fluoroquinolone derivatives” (Bioorg Med Chem Lett, 2011)
In brackets after ≈: the same amount, converted by molar mass.

How the values were obtained:
Staphylococcus aureus [1] = experiment: Antibacterial activity against methicillin-resistant Staphylococcus aureus 10-05 after 18 to 24 hrs by agar dilution method; assay type: functional
Outline: (§1)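 Agar dilution on Petri dishes, each inoculated with 10⁴ cfu. Plates incubated at 35 °C for 18–24 h. MIC taken as the lowest test-compound concentration giving no visible growth on the plate. Reference drugs gemifloxacin, ciprofloxacin and levofloxacin run alongside for comparison.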

Escherichia coli [2] = experiment: Antibacterial activity against Escherichia coli 10-02 after 18 to 24 hrs by agar dilution method; assay type: functional
Outline: (§2)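 Agar dilution on Petri dishes, each inoculated with 10⁴ cfu of the strain and incubated at 35 °C for 18–24 h. MIC read as the lowest compound concentration giving no visible growth on the plate.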

Staphylococcus aureus [3] = experiment: Antibacterial activity against Staphylococcus aureus ATCC 25923 after 18 to 24 hrs by agar dilution method; assay type: functional; outline: as §2
[4] = tested on: Staphylococcus epidermidis; experiment: Antibacterial activity against methicillin-resistant Staphylococcus epidermidis 10-5 after 18 to 24 hrs by agar dilution method; assay type: functional; outline: as §1
Escherichia coli [5] = experiment: Antibacterial activity against Escherichia coli ATCC 25922 after 18 to 24 hrs by agar dilution method; assay type: functional; outline: as §2
Streptococcus pneumoniae = experiment: Antibacterial activity against Streptococcus pneumoniae 1001 after 18 to 24 hrs by agar dilution method; assay type: functional; outline: as §2
[6] = tested on: Staphylococcus epidermidis; experiment: Antibacterial activity against methicillin-sensitive Staphylococcus epidermidis 10-4 after 18 to 24 hrs by agar dilution method; assay type: functional; outline: as §2
Pseudomonas aeruginosa [7] = experiment: Antibacterial activity against Pseudomonas aeruginosa 10-1 after 18 to 24 hrs by agar dilution method; assay type: functional; outline: as §2
Klebsiella pneumoniae = experiment: Antibacterial activity against Klebsiella pneumoniae 10-1 after 18 to 24 hrs by agar dilution method; assay type: functional; outline: as §2
Staphylococcus aureus [8] = experiment: Antibacterial activity against methicillin-sensitive Staphylococcus aureus 10-04 after 18 to 24 hrs by agar dilution method; assay type: functional; outline: as §2
[9] = Cytotoxicity against african green monkey Vero cells after 24 hrs; assay type: cell-based; settings: chlorocebus sabaeus
Outline: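 Vero cells exposed to graded compound concentrations for 24 h, then viability assessed; CC₅₀ derived from the viability data.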

Streptococcus pyogenes = experiment: Antibacterial activity against Streptococcus hemolyticus 1002 after 18 to 24 hrs by agar dilution method; assay type: functional; outline: as §2
Pseudomonas aeruginosa [10] = experiment: Antibacterial activity against Pseudomonas aeruginosa ATCC 27853 after 18 to 24 hrs by agar dilution method; assay type: functional; outline: as §2
Staphylococcus aureus [11] = experiment: Ratio of compound MIC to CPFX MIC for methicillin-sensitive Staphylococcus aureus 10-04; assay type: functional
Staphylococcus aureus [12] = experiment: Ratio of compound MIC to LVFX MIC for methicillin-sensitive Staphylococcus aureus 10-04; assay type: functional

| SMILES | MIC (Staphylococcus aureus [1]) [mg/L] | MIC (Escherichia coli [2]) [mg/L] | MIC (Staphylococcus aureus [3]) [mg/L] | MIC [4] [mg/L] | MIC (Escherichia coli [5]) [mg/L] | MIC (Streptococcus pneumoniae) [mg/L] | MIC [6] [mg/L] | MIC (Pseudomonas aeruginosa [7]) [mg/L] | MIC (Klebsiella pneumoniae) [mg/L] | MIC (Staphylococcus aureus [8]) [mg/L] | CC50 at 24 h [9] [µM] | MIC (Streptococcus pyogenes) [mg/L] | MIC (Pseudomonas aeruginosa [10]) [mg/L] | Ratio (Staphylococcus aureus [11]) | Ratio (Staphylococcus aureus [12]) |
| --- | --- | --- | --- | --- | --- | --- | --- | --- | --- | --- | --- | --- | --- | --- | --- |
| CO/N=C1\CC(N)CN(c2cc3c(cc2F)c(=O)c(C(=O)O)cn3C2CC2)C1 (configuration not stated) | 64 (≈ 165 µM) | 0.25 (≈ 0.644 µM) | 0.5 (≈ 1.29 µM) | 16 (≈ 41.2 µM) | 0.25 (≈ 0.644 µM) | 4 (≈ 10.3 µM) | 8 (≈ 20.6 µM) | > 128 | 64 (≈ 165 µM) | 4 (≈ 10.3 µM) | 593 | 128 (≈ 330 µM) | 2 (≈ 5.15 µM) |  |  |
| CCn1cc(C(=O)O)c(=O)c2cc(F)c(N3C/C(=N/OC)CC(N)C3)c(F)c21 (configuration not stated) | 32 (≈ 81.1 µM) | 0.25 (≈ 0.634 µM) | 0.25 (≈ 0.634 µM) | 16 (≈ 40.6 µM) | 0.25 (≈ 0.634 µM) | 0.5 (≈ 1.27 µM) | 16 (≈ 40.6 µM) | > 128 | > 128 | 0.25 (≈ 0.634 µM) | 913 | 128 (≈ 325 µM) | 8 (≈ 20.3 µM) | 4 | 4 |
| O=C(O)c1cn(C2CC2)c2cc(N3CCNCC3)c(F)cc2c1=O [CIPROFLOXACIN] | 64 (≈ 193 µM) |  | 0.25 (≈ 0.754 µM) | 16 (≈ 48.3 µM) |  | 0.03 (≈ 0.0905 µM) | 1 (≈ 3.02 µM) | 1 (≈ 3.02 µM) | 32 (≈ 96.6 µM) |  |  | 64 (≈ 193 µM) | 32 (≈ 96.6 µM) |  |  |
| CO/N=C1\CN(c2nc3c(cc2F)c(=O)c(C(=O)O)cn3C2CC2)CC1CN (configuration not stated) [GEMIFLOXACIN] | 4 (≈ 10.3 µM) | 0.06 (≈ 0.154 µM) | 0.008 (≈ 0.0205 µM) | 8 (≈ 20.5 µM) | 0.015 (≈ 0.0385 µM) | 0.008 (≈ 0.0205 µM) | 0.25 (≈ 0.642 µM) | 1 (≈ 2.57 µM) | 32 (≈ 82.2 µM) | 2 (≈ 5.14 µM) |  | 8 (≈ 20.5 µM) | 2 (≈ 5.14 µM) |  |  |
| C[C@H]1COc2c(N3CCN(C)CC3)c(F)cc3c(=O)c(C(=O)O)cn1c23.C[C@H]1COc2c(N3CCN(C)CC3)c(F)cc3c(=O)c(C(=O)O)cn1c23.O [LEVOFLOXACIN] | 32 |  | 0.125 | 8 |  | 0.015 | 2 |  | 32 | 8 |  | 32 |  |  |  |
